Experimental data: ChEMBL document CHEMBL1147644, “Dipeptide nitrile inhibitors of cathepsin K” (Bioorg Med Chem Lett, 2006)

Assays:
Cathepsin K = molecular target: T1, Cathepsin K (Homo sapiens, UniProt P43235); experiment: Inhibition of recombinant human cathepsin K
T1 sequence (P43235 whole entry): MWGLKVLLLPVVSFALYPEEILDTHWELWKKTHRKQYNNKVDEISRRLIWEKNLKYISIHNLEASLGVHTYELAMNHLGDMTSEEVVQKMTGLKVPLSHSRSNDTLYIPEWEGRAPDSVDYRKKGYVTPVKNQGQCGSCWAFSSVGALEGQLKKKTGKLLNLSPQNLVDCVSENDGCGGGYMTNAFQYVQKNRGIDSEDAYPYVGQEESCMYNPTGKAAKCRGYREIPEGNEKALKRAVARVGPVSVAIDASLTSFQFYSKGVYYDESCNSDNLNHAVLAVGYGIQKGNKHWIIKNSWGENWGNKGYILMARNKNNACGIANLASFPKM

Procathepsin L = Procathepsin L (Homo sapiens, UniProt P07711); experiment: Inhibition of recombinant human cathepsin L
Chain of Procathepsin L (P07711 whole entry): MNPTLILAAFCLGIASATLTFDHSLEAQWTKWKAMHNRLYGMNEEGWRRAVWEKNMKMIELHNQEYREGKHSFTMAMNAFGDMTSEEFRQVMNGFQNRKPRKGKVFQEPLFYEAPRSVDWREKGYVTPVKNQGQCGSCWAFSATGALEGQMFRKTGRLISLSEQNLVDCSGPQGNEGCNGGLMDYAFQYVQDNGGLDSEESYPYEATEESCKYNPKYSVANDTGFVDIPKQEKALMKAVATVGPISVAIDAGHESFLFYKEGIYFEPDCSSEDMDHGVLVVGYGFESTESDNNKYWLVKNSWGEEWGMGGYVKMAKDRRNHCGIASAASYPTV

Cathepsin S = Cathepsin S (Homo sapiens, UniProt P25774); experiment: Inhibition of recombinant human cathepsin S
Chain of Cathepsin S (P25774 whole entry): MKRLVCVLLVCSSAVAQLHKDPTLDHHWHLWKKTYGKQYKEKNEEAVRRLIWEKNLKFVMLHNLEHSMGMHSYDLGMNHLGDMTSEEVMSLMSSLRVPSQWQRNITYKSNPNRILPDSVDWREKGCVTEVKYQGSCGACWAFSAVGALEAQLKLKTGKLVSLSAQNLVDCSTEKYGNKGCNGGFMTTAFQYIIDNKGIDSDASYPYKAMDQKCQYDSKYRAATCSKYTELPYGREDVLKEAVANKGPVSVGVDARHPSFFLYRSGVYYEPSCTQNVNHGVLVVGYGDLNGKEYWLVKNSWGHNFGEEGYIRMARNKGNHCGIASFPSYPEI

[1] = Clearance in rat; format: ADME, organism-based; details: in vivo
Procedure, shortened: (§1)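 Cassette dosing of six compounds to conscious, fed, permanently cannulated rats. IV bolus of 1 mg kg^-1 in N-methyl-2-pyrrolidone/PEG200 (30:70, v/v). Oral dose of 3 mg kg^-1, dissolved or suspended with sonication in 1% tartaric acid plus 1% carboxymethyl cellulose in water. Same animals received both routes, with a 48 h washout between them. Femoral arterial blood sampled over 24 h. Plasma extracted by acetonitrile precipitation and parent drug quantified by HPLC/MS.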

[2] = Volume of distribution in rat; format: ADME, organism-based; details: in vivo, read-out: Vss; procedure, shortened: as §1
[3] = Terminal half life in rat; format: ADME, organism-based; details: in vivo; procedure, shortened: as §1
Rattus norvegicus = experiment: Cmax in rat at 3 mg/kg, po normalized to 1 mg/kg; format: ADME, organism-based; design: dose 3 mg/kg, route oral; details: in vivo; procedure, shortened: as §1
[4] = Oral bioavailability in rat; format: ADME, organism-based; details: in vivo; procedure, shortened: as §1

CC(C)C[C@H](NC(=O)OCc1ccccc1)C(=O)N[C@H](C#N)COC(C)(C)C
IC50 (Cathepsin K): 240 nM
IC50 (Procathepsin L): 2800 nM
IC50 (Cathepsin S): 900 nM

Cc1cccc(C[C@@H](C#N)NC(=O)[C@H](CC(C)C)NC(=O)OCc2ccccc2)c1
IC50 (Cathepsin K): 120 nM
IC50 (Procathepsin L): 7700 nM
IC50 (Cathepsin S): 2300 nM

Cc1nccn1CC(=O)N[C@@H](CC(C)C)C(=O)N[C@H](C#N)COCc1ccccc1
IC50 (Procathepsin L): 660 nM
IC50 (Cathepsin S): 240 nM

CC(C)C[C@H](NC(=O)c1cc2ccccc2[nH]1)C(=O)N[C@H](C#N)COCc1ccccc1
IC50 (Cathepsin K): < 1 nM
IC50 (Procathepsin L): 154 nM
IC50 (Cathepsin S): 29 nM

COc1ccc(C[C@@H](C#N)NC(=O)[C@H](CC(C)C)NC(=O)OCc2ccccc2)cc1
IC50 (Cathepsin K): 63 nM
IC50 (Procathepsin L): 1100 nM
IC50 (Cathepsin S): 700 nM

CC(C)C[C@H](NC(=O)C(C)(C)Oc1ccc(Cl)cc1)C(=O)N[C@H](C#N)COCc1ccccc1
IC50 (Cathepsin K): < 1 nM
IC50 (Procathepsin L): < 30 nM
IC50 (Cathepsin S): 52 nM
clearance [1]: 141 mL/min/kg
Vd [2]: 13.6 L/kg
half-life [3]: 3.1 h
Cmax (Rattus norvegicus): 3.5 nM
bioavailability [4]: 10.1%

CC(C)C[C@H](NC(=O)c1cc2ccccc2n1C)C(=O)N[C@H](C#N)COCc1ccccc1
IC50 (Cathepsin K): < 1 nM
IC50 (Procathepsin L): 83 nM
IC50 (Cathepsin S): 47 nM
clearance [1]: 82 mL/min/kg
Vd [2]: 7.7 L/kg
half-life [3]: 1.4 h
Cmax (Rattus norvegicus): 51.1 nM
bioavailability [4]: 30.1%

CC(C)C[C@H](NC(=O)OCc1ccccc1)C(=O)N[C@H](C#N)COCc1ccccc1
IC50 (Cathepsin K): 9 nM
IC50 (Procathepsin L): 1700 nM
IC50 (Cathepsin S): 969 nM
clearance [1]: 45 mL/min/kg
Vd [2]: 4.6 L/kg
half-life [3]: 2.2 h
Cmax (Rattus norvegicus): 44.3 nM
bioavailability [4]: 26.4%

Cc1ccc(C[C@@H](C#N)NC(=O)[C@H](CC(C)C)NC(=O)OCc2ccccc2)cc1
IC50 (Cathepsin K): 48 nM
IC50 (Procathepsin L): 9900 nM
IC50 (Cathepsin S): > 10000 nM

CC(C)C[C@H](NC(=O)OCc1ccccc1)C(=O)N[C@H](C#N)Cc1ccc(OCc2ccccc2)cc1
IC50 (Cathepsin K): > 1000 nM
IC50 (Procathepsin L): > 10000 nM
IC50 (Cathepsin S): > 10000 nM

CC(C)C[C@H](NC(=O)C(C)(C)Nc1ccc(Cl)cc1)C(=O)N[C@H](C#N)COCc1ccccc1
IC50 (Cathepsin K): 430 nM
IC50 (Procathepsin L): 190 nM
IC50 (Cathepsin S): 41 nM

CC(C)C[C@H](NC(=O)OCc1ccccc1)C(=O)N[C@H](C#N)Cc1ccc(OC(C)(C)C)cc1
IC50 (Cathepsin K): 398 nM
IC50 (Procathepsin L): 1400 nM
IC50 (Cathepsin S): > 10000 nM

CC(C)C[C@H](NC(=O)CN1CCN(c2ccncc2)CC1)C(=O)N[C@H](C#N)COCc1ccccc1
IC50 (Cathepsin K): 9 nM
IC50 (Procathepsin L): 330 nM
IC50 (Cathepsin S): 180 nM
clearance [1]: 320 mL/min/kg
Vd [2]: 18 L/kg
half-life [3]: 1 h
Cmax (Rattus norvegicus): 2.5 nM
bioavailability [4]: 3.5%

CC(C)C[C@H](NC(=O)OCc1ccccc1)C(=O)N[C@H](C#N)Cc1ccc(C(F)(F)F)cc1
IC50 (Cathepsin K): 43 nM
IC50 (Procathepsin L): 8000 nM
IC50 (Cathepsin S): > 10000 nM

CC(C)C[C@H](NC(=O)CN1CCC(c2ccccc2)CC1)C(=O)N[C@H](C#N)COCc1ccccc1
IC50 (Cathepsin K): 83 nM
IC50 (Procathepsin L): 1200 nM
IC50 (Cathepsin S): 140 nM

Cc1nc[nH]c1CC(=O)N[C@@H](CC(C)C)C(=O)N[C@H](C#N)COCc1ccccc1
IC50 (Cathepsin K): 24 nM
IC50 (Procathepsin L): 110 nM
IC50 (Cathepsin S): 130 nM
clearance [1]: 396 mL/min/kg
Vd [2]: 4.3 L/kg
half-life [3]: 0.2 h
Cmax (Rattus norvegicus): 11.3 nM
bioavailability [4]: 4.6%
